As a reminder, the IC50 is the concentration that gives 50% inhibition.

The results in this text go back to ChEMBL document CHEMBL4392884, “Sesquiterpene Lactones from Artemisia argyi: Absolute Configuration and Immunosuppressant Activity” (J Nat Prod, 2019).

One data set has as its system T-cell. The data set can be described thus: Immunosuppressant activity in human T lymphocytes assessed as inhibition of anti-human CD3 and anti-human CD28 monoclonal antibody-induced T lymphocyte proliferation incubated for 72 hrs by FACS analysis. It counts as functional, cell-based. The essentials:
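Stimulated human T lymphocytes were exposed to compounds over 0.01−30 μg/mL. Proliferation was read by FACS, with forward and side scatter used to score antiproliferative activity and cytotoxicity together. Three independent experiments were run, expressed as mean ± standard deviation relative to the untreated, stimulated control.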
For `C=C1C(=O)O[C@@H]2[C@@H]3[C@@]4(C=C[C@@]3(C)[C@@]3(C4)C(=O)O[C@@H]4[C@H]5C(C)=CC(=O)C5=C(C)C[C@H](OC(C)=O)[C@H]43)[C@](C)(O)CC[C@@H]12`, the IC50 turned out to be 3.2 µM.
On the same count and under the same terms, under `C=C1[C@@H](OC(C)=O)C[C@@H](O)[C@]2(C)CCC3=C(COC(C)=O)C(=O)O[C@@H]3[C@@H]12` stands 13.8 µM; under `C=C1C(=O)O[C@H]2[C@H]1[C@@H](OC(C)=O)CC(C)=C1C[C@H]3O[C@@]3(C)[C@@H]12`, 1.9 µM; under `C=C1C(=O)O[C@H]2[C@H]1CC[C@@](C)(O)[C@@]13O[C@@H]1[C@@H]1O[C@]1(C)[C@H]23`, 3.7 µM.
`C=C1C(=O)O[C@H]([C@H]2C(=O)C=C[C@@]2(C)O)[C@H]1CCC(C)=O` (relative stereo): the concentration for half-maximal inhibition (IC50) was 1.2 µM.
On the same count and under the same terms, the figure for `C=C1C(=O)O[C@H]([C@@H]2C(=O)C=C[C@]2(C)O)[C@H]1CCC(C)=O` (relative stereo) [SECOTANAPARTHOLIDE B] is 1 µM; for `C=C1C(=O)O[C@H]2[C@H]1CC[C@@](C)(O)[C@]13O[C@H]1[C@H]1O[C@@]1(C)[C@H]23` [ARTECANIN] it is 2.7 µM.
Turning to `COc1ccc(-c2cc(=O)c3c(O)c(OC)c(O)cc3o2)cc1OC` [EUPATILIN], the half-maximal inhibitory concentration (IC50) stood at 11.7 µM.
`COc1cc(-c2cc(=O)c3c(O)c(OC)c(O)cc3o2)ccc1O` [JACEOSIDINE]: the IC50 was found to be 5.8 µM.
In the case of `C=C1C(=O)O[C@@H]2[C@H]3C(C)=CC[C@@H](O)[C@]3(C)CC[C@@H]12` [SANTAMARIN], the IC50 came to 19.6 µM.

The test system of another data set is T-cell. As to the kind of experiment: Toxicity in anti-human CD3 and anti-human CD28 monoclonal antibody-stimulated human T lymphocytes assessed as induction of apoptosis at 3 times antiproliferative IC50 incubated for 48 hrs by annexin V-FITC and propidium iodide staining based FACS analysis. On the technique in general: Flow cytometry measures light scatter and fluorescence of single cells or particles in a stream.
`C=C1C(=O)O[C@H]2[C@H]1[C@@H](OC(C)=O)CC(C)=C1C[C@H]3O[C@@]3(C)[C@@H]12`: the Activity result is on record as “Non-Toxic”.
